# Measured values: ChEMBL document CHEMBL1156338 (J Med Chem, 2010)
# Experiments:
# THP-1 = assay: Inhibition of LPS-induced TNFalpha production in human THP1 cells after 3 hrs; type: functional, cell-based; details: Homo sapiens, THP-1, 3 h; read-out: IC50
# In short: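 THP-1 cells at 1.5 x 10^6/mL in RPMI 1640, 10% heat-inactivated FBS, NEAA, 30 μM βME. 3-fold serial compound dilutions in DMSO, then LPS stimulation for 3 h at 37 C, 5% CO2. Secreted TNF-alpha read by electrochemiluminescent immunoassay; percent of DMSO control; IC50 is the mean of at least three independent curves.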
# [1] = Volume of distribution at steady state in Sprague-Dawley rat at 2 mg/kg, iv; type: ADME, organism-based; parameters: dose 2 mg/kg, route intravenous; details: in vivo, read-out: Vdss
# [2] = Half life in Sprague-Dawley rat at 2 mg/kg, iv; type: ADME, organism-based; parameters: dose 2 mg/kg, route intravenous; details: in vivo
# [3] = Oral bioavailability in Sprague-Dawley rat at 2 mg/kg; type: ADME, organism-based; details: in vivo
# [4] = Plasma protein binding in human by ultrafiltration method; type: ADME, cell-free; details: read-out: PPB (converted)
# [5] = Plasma protein binding in rat by ultrafiltration method; type: ADME, cell-free; details: read-out: PPB (converted)
# [6] = target: Mitogen-activated protein kinase 11 (Homo sapiens, UniProt Q15759); assay: Inhibition of p38beta at 1 uM relative to control
# Chain of Mitogen-activated protein kinase 11 (Q15759 whole entry): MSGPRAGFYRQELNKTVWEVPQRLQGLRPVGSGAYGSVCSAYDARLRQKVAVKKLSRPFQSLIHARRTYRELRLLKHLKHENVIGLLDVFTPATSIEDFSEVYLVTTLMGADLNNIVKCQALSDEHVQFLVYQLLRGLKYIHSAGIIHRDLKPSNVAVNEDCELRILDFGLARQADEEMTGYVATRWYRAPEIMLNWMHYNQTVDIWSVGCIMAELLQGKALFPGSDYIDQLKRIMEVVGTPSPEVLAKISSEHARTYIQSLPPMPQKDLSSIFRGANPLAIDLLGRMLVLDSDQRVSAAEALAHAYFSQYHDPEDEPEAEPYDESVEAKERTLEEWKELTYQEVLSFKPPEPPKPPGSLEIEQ
# [7] = target: Platelet-derived growth factor receptor alpha (Homo sapiens, UniProt P16234); assay: Inhibition of PDGFRalpha at 1 uM relative to control
# Chain of Platelet-derived growth factor receptor alpha (P16234 whole entry): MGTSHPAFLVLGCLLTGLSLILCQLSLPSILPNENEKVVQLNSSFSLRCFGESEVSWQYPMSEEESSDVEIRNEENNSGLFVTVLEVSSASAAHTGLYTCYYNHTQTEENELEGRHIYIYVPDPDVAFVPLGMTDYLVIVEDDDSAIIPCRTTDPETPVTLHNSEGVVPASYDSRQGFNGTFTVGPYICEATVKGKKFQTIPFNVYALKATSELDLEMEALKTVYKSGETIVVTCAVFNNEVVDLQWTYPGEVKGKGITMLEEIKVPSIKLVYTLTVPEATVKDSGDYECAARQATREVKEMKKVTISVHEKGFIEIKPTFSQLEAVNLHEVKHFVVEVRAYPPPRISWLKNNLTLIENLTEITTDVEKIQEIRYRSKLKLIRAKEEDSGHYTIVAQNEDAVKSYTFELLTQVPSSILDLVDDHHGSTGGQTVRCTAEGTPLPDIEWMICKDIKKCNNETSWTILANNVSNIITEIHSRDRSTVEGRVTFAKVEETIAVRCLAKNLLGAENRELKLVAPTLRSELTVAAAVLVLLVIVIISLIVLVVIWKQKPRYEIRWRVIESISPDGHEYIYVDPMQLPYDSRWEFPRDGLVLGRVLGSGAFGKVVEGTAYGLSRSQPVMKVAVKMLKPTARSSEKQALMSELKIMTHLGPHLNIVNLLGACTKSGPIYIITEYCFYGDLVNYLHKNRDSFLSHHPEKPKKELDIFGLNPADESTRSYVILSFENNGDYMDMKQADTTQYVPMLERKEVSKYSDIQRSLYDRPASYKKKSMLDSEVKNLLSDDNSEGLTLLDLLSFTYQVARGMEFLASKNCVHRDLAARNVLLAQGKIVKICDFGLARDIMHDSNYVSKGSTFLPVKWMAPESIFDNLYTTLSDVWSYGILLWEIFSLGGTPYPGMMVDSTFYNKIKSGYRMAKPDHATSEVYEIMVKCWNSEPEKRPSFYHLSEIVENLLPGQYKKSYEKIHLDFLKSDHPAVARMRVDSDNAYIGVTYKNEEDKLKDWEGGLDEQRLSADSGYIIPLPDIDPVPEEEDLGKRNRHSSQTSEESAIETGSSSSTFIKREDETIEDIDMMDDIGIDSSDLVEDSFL
# [8] = target: RAF proto-oncogene serine/threonine-protein kinase (Homo sapiens, UniProt P04049); assay: Binding affinity to RAF1
# Chain of RAF proto-oncogene serine/threonine-protein kinase (P04049 whole entry): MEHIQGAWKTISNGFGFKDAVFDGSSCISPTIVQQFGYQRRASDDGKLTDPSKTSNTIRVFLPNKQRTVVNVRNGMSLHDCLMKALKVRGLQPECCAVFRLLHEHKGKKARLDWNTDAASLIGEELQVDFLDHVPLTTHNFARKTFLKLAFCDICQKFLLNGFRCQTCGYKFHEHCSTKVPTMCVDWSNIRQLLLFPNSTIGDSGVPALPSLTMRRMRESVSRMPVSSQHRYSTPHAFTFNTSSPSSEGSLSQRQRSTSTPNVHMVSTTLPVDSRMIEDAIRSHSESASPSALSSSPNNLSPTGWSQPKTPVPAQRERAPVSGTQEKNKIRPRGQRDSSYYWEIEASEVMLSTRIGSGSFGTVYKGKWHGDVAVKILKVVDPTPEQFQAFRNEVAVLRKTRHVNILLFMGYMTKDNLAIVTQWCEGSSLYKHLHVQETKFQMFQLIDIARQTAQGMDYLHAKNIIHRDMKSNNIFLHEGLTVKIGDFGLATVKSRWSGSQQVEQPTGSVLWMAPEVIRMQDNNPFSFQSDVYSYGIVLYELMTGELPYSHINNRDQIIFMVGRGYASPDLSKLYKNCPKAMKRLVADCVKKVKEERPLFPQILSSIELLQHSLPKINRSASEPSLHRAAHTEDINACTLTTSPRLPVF
# [9] = target: T1, Mitogen-activated protein kinase 13 (Homo sapiens, UniProt O15264); assay: Inhibition of p38delta
# T1 sequence (O15264 whole entry): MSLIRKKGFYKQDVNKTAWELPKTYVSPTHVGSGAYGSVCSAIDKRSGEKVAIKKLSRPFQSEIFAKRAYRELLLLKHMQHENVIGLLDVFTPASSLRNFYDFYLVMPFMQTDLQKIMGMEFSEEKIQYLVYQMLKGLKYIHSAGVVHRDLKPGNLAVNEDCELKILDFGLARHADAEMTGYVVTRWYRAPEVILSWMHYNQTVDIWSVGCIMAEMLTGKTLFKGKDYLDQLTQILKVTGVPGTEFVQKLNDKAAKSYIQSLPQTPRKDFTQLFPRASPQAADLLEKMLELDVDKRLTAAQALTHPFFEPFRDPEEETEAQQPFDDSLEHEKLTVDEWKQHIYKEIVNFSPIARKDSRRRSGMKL
# V79 = assay: Genotoxicity in Chinese hamster V79 cells by micronucleus test; type: toxicity, cell-based, Cricetulus griseus
# Cytochrome P450 2B6 = target: T2, Cytochrome P450 2B6 (Homo sapiens, UniProt P20813); assay: Induction of CYP2B6 in human hepatocytes at 25 uM; type: ADME, cell-based, Hepatocyte
# T2 sequence (P20813 whole entry): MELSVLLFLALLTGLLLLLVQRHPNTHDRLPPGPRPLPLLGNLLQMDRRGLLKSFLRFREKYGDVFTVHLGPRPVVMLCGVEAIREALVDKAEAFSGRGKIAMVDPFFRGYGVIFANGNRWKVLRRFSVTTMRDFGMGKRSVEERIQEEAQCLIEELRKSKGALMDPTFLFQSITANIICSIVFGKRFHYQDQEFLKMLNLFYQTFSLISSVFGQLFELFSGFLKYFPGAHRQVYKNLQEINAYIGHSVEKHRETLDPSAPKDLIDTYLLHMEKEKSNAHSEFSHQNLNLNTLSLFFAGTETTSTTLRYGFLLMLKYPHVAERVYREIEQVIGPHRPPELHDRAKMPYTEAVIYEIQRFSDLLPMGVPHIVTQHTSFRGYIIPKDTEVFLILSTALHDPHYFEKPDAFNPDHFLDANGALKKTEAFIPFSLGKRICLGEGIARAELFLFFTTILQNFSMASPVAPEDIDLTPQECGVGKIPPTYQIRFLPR
# [10] = target: T3, Nuclear receptor subfamily 1 group I member 2 (Homo sapiens, UniProt O75469); assay: Transactivation of human PXR expressed in HepG2 cells at 10 uM after 24 hrs by luciferase reporter gene assay relative to rifampin; type: cell-based; details: hepg2, 24 h
# T3 sequence (O75469 whole entry): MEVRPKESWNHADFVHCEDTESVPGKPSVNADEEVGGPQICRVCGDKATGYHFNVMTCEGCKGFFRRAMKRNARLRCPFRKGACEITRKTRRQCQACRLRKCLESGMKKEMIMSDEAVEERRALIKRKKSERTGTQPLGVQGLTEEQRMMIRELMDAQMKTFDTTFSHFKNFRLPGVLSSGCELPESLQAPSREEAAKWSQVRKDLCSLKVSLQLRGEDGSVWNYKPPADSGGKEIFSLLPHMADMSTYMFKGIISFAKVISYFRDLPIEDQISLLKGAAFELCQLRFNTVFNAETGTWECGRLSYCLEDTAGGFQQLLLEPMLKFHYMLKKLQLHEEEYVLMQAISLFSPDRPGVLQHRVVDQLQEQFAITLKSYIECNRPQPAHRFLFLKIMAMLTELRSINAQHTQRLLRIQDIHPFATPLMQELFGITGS
# In short: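 HepG2 cells transfected with a CYP3A4-promoter luciferase reporter and human PXR cDNA. Compound added from DMSO stocks to final 2 and 10 μM in buffer and incubated 24 h. Luciferase activity read by chemiluminescence and reported as percent of the rifampin (10 μM) positive control.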
# [11] = Trough plasma concentration in porcine type 2 collagen-induced arthritis Lewis rat model at 0.01 to 1 mg/kg, po after 24 hrs; type: ADME, organism-based; parameters: dose 0.01-1 mg/kg, route oral
# Rattus norvegicus = assay: Inhibition of MAPKAP2 phosphorylation in porcine type 2 collagen-induced arthritis Lewis rat ankles at 0.01 to 1 mg/kg, po by Western blotting; type: functional; details: dose mg/kg 0.01-1
# In short: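 Oral dosing once daily for 7 days in collagen-induced arthritic Lewis rats, vehicle 15% HPBCD, 1% HPMC, 1% Pluronic F68, pH 2.2. Ankles (n = 2/group) frozen at sacrifice, pulverized and lysed; 15 μg protein per lane for Western blot with phospho-MK2 antibody. Signal normalized to Akt and expressed as percent of vehicle-treated arthritic control.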
# in vitro = details: human, Caco-2
smiles,measurement,setting,value
Cc1ccc(C(=O)NC2CC2)cc1-c1cc2cnn(-c3c(F)cccc3F)c2n(C)c1=O,IC50,THP-1,0.0006 µM
same,Vd,[1],0.837 L/kg
same,half-life,[2],2.7 h
same,bioavailability,[3],43%
same,fraction unbound,[4],0.079
same,fraction unbound,[5],0.087
same,inhibition,[6],< 50%
same,inhibition,[7],< 50%
same,Kd,[8],1.1 µM
same,Ki,[9],2.1 µM
same,Activity,V79,Non-toxic
same,Activity,Cytochrome P450 2B6,Not Active
same,Activity,[10],13%
same,concentration at 24 h,[11],4.4 nM
same,ED50,Rattus norvegicus,≤ 0.01 mg/kg
same,Papp A→B,in vitro,27 ×10⁻⁶ cm/s
